Data set [1] in a line: Selectivity index, ratio of IC50 for inhibition of recombinant human full-length N-terminal His-tagged PI3K p110beta/p85alpha to IC50 for inhibition of human full length PI3K p110delta/p85alpha.
The subject of data set [2] is Rattus norvegicus. Put plainly: Antiarthritic activity in Lewis rat model of Freund's incomplete adjuvant-induced arthritis assessed as inhibition of bone resorption at 0.3 to 3 mg/kg, po bid administered for 7 days at 12 hrs interval starting from day 10 to day 16 post-immunization by microscopic analysis relative to control. The settings on record: dose 0.3-3 mg/kg, time 7 day. Type of data set: functional. Also noted: scale not given: the % may be the effect or the level left. The essentials: (§1)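 Female Lewis rats with established collagen-induced arthritis dosed orally twice daily for 7 days at 0.3, 1 and 3 mg/kg, starting day 10 after second collagen immunization. Joint histopathology scored for pannus formation, cartilage damage, bone resorption and periosteal bone formation; ED50 derived. n = 8/treatment group, n = 4 normal controls.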

Data set [3] relates to Rattus norvegicus. Put plainly: Antiarthritic activity in po dosed Lewis rat model of Freund's incomplete adjuvant-induced arthritis administered for 7 days at 12 hrs interval starting from day 10 to day 16 post-immunization by microscopic analysis. Type of data set: functional. The settings on record: 168 h, time 7 day. In outline:
as §1

The nature of data set [4]: Terminal half life in Beagle dog at 1 mg/kg, iv measured over 24 hrs by LC/MS/MS analysis. Type of data set: ADME, organism-based, Canis lupus familiaris. The settings on record: in vivo, read-out: beta t1/2 (converted). In outline: (§2)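 Single intravenous dose of 1 mg/kg. Vehicles: rats and dogs 5% ethanol/55% PEG 400/40% water; cynomolgus monkeys 5% ethanol/22% PEG 400/73% water; rhesus monkeys 5% ethanol/25% PEG 400/70% water. Plasma concentration–time data gave Vss and iv half-life. Reported as mean ± SD, n = 3.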

Data set [5] can be described thus: AUC infinity in Lewis rat at 1 to 5 mg/kg, po administered as single dose. Format: ADME, organism-based. The conditions noted are these: in vivo, dose 1-5 mg/kg. The essentials:
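Female Lewis rats given a single oral dose of 1 or 5 mg/kg; plasma concentration–time profiles determined; mean ± SD, n = 3.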

Data set [6] can be described thus: Oral bioavailability in Beagle dog at 5 mg/kg measured over 24 hrs by LC/MS/MS analysis. Type of data set: ADME, organism-based, Canis lupus familiaris. The conditions noted are these: in vivo. In outline:
(§3)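 Intravenous 1 mg/kg and oral 5 mg/kg doses. Vehicle: 5% ethanol/55% PEG 400/40% water for rats and dogs; 5% ethanol/22% PEG 400/73% water for cynomolgus; 5% ethanol/25% PEG 400/70% water for rhesus. Half-life and MRT from iv; mean ± SD, n = 3 per route.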

For data set [7], the target named is T1, Phosphatidylinositol 4,5-bisphosphate 3-kinase catalytic subunit delta isoform (Homo sapiens, UniProt O00329).
T1 sequence (O00329 whole entry): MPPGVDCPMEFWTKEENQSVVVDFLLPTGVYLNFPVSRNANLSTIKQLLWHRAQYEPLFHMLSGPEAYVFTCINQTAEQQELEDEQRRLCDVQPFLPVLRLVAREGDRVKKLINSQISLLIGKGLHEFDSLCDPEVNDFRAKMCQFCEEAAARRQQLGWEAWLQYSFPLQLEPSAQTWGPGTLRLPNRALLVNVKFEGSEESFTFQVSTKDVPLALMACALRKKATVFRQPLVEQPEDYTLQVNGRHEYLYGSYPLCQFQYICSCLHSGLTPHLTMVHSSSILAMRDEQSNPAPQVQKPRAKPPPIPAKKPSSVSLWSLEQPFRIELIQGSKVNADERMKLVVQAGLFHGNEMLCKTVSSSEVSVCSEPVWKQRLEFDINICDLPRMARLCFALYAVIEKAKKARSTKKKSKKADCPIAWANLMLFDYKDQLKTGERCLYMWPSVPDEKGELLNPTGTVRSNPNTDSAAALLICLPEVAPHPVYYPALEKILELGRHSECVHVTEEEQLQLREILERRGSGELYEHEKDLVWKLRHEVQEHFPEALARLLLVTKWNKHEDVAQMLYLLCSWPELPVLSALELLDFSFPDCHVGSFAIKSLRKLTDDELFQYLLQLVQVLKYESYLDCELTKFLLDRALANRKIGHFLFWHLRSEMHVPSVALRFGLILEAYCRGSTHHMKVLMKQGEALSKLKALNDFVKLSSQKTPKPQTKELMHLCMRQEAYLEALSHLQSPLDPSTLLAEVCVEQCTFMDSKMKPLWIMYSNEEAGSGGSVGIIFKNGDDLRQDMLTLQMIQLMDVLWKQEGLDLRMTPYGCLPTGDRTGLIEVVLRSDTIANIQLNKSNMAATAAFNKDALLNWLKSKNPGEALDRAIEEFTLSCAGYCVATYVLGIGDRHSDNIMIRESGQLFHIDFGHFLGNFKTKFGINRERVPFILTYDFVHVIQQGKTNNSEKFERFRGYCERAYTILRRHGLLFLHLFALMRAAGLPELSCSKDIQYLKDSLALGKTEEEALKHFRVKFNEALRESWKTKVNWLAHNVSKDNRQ
As to the kind of experiment: Inhibition of PI3Kdelta in human whole blood assessed as inhibition of BCR-induced B-cell activation.

Data set [8] in a line: Volume of distribution at steady state in dog at 1 mg/kg, iv. Type of data set: ADME, organism-based, Canis lupus familiaris. The conditions noted are these: in vivo, read-out: Vdss. The essentials:
(§4)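 Rats and dog received 1 mg/kg intravenously, formulated in 12% w/v Captisol in water. Volume of distribution was taken at steady state from the iv plasma profile. Three animals per dosing route.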

Data set [9] can be described thus: Inhibition of CYP450 (unknown origin) at 25 uM. Type of data set: ADME. The conditions noted are these: human.
The nature of data set [10]: Volume of distribution at steady state in rat at 1 mg/kg, iv. The settings on record: in vivo, read-out: Vdss. Type of data set: ADME, organism-based. The essentials: as §4
A short description of data set [11]: MRT in rhesus monkey at 1 mg/kg, iv measured over 24 hrs by LC/MS/MS analysis. Format: ADME, organism-based, Macaca mulatta. The settings on record: in vivo. The essentials:
as §3

Data set [12] in a line: Volume of distribution at steady state in Beagle dog at 1 mg/kg, iv measured over 24 hrs by LC/MS/MS analysis. Format: ADME, organism-based, Canis lupus familiaris. The conditions noted are these: in vivo, read-out: Vdss. The essentials:
as §2

Data set [13] can be described thus: Selectivity index, ratio of IC50 for inhibition of human full length PI3K p110gamma to IC50 for inhibition of human full length PI3K p110delta/p85alpha.
The nature of data set [14]: Selectivity index, ratio of IC50 for inhibition of human full length PI3K p110alpha/p85alpha to IC50 for inhibition of human full length PI3K p110delta/p85alpha.
The species entered for data set [15] is Rattus norvegicus. Put plainly: Inhibition of PI3Kdelta in rat whole blood assessed as reduction in anti-IgD induced B-cell activation by measuring decrease in CD86 surface expression by flow cytometry analysis. Background: Flow cytometry measures light scatter and fluorescence of single cells or particles in a stream.
Test in data set [16]: as above
Data set [17] deals with Phosphatidylinositol 4,5-bisphosphate 3-kinase catalytic subunit gamma isoform (Homo sapiens, UniProt P48736). As to the kind of experiment: Inhibition of PI3K p110gamma in human basophil assessed as reduction in fMLP-induced basophil activation by flow cytometry analysis. Format: tissue-based. In outline: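 Basophil activation via fMLP (p110γ) in 25% serum or in isolated WBCs in low serum, with increasing compound concentrations. Anti-CD63-FITC/anti-CCR3-PE staining; ≥150 (25% serum) or ≥75 (low serum) CCR3-high basophils gated; % CD63-positive normalized to 0.3% DMSO vehicle; concentration corrected for reagent dilution.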
Chain of Phosphatidylinositol 4,5-bisphosphate 3-kinase catalytic subunit gamma isoform (P48736 whole entry, canonical isoform): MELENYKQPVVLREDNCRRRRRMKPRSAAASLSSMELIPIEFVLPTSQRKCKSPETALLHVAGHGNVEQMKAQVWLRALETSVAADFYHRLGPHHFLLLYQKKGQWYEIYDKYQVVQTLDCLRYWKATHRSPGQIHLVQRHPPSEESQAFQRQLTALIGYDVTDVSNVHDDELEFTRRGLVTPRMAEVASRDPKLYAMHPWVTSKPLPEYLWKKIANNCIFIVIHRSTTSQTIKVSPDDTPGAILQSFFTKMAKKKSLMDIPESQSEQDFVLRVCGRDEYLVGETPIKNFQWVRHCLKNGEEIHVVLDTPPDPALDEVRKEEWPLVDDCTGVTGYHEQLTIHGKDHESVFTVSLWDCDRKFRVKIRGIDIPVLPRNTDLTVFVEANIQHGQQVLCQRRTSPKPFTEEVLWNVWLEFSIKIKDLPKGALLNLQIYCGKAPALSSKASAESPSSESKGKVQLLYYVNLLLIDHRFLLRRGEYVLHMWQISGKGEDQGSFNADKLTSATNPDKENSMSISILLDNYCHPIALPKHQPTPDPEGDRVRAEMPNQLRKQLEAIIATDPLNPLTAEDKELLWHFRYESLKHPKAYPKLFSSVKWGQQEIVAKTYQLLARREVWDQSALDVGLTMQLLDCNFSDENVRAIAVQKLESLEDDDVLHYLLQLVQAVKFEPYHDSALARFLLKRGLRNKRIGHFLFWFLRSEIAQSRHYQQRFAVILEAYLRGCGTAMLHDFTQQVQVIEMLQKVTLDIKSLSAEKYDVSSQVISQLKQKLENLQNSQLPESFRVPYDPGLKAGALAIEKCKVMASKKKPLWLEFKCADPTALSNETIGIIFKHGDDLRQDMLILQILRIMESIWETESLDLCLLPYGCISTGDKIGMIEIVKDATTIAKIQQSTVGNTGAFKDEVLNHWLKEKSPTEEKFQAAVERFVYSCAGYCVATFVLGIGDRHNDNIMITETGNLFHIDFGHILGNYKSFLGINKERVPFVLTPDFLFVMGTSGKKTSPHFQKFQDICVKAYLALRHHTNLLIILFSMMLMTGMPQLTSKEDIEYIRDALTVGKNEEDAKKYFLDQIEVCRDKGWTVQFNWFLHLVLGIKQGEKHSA

One compound from ChEMBL document CHEMBL4765230, “Discovery of Orally Efficacious Phosphoinositide 3-Kinase δ Inhibitors with Improved Metabolic Stability” (J Med Chem, 2016) can be followed below.

In the case of `N#Cc1c(N)nc(N)nc1N[C@H](c1nc2c(F)ccc(Cl)c2c(=O)n1-c1cccnc1)C1CC1` [GS-9901], the values for the Ratio IC50 in [1], in data set [13] and in data set [14] were 100, 190 and 750, respectively. Besides, in the data set with Rattus norvegicus [2], the Activity was determined as 50%. For the same compound, in the data set on Rattus norvegicus [3], the ED50 – broadly, the dose at which the effect has come halfway, by size or by number of responders – is 0.6 mg/kg. The half-life in data set [4] was 2.01 h. Further, the AUC(0-inf) (in general, the area under the concentration-time curve extrapolated to infinity) in data set [5] was determined as 16 µM·h. In data set [6], the bioavailability (in general, the share of a dose that reaches the circulation, judged against a reference dose that is usually intravenous) is 49%. In addition, the EC50 (usually the concentration needed to bring the measured effect to its halfway point) is 2.4 nM in data set [7], 1.6 nM in [16] and 404 nM in data set [17]. The figures for the Vd in [8], in data set [10] and in data set [12] were 1.03 L/kg, 0.83 L/kg and 1.03 L/kg, respectively. In addition, in data set [9], the “inhibition (INH)” value was “Not Active”. Moreover, the MRT – broadly, a mean duration of stay, worked out from the concentration-time curve – in [11] amounted to 2 h. Moreover, in the data set filed under Rattus norvegicus [15], the EC90 (as a rule, the concentration at which the effect reaches the 90% level) stood at 31.5 nM.
